From ChEMBL document CHEMBL3102806, “1,2,4-Triazole/oxime hybrids as new strategy for nitric oxide donors: Synthesis, anti-inflammatory, ulceroginicity and antiproliferative activities” (Eur J Med Chem, 2014)

Columns and labels:
[1] = system: Rattus norvegicus; assay: Antiinflammatory activity in albino rat assessed as inhibition of carrageenan-induced paw edema at 0.28 mmol/kg, po administered 30 mins prior to carrageenan-challenge measured after 1 hr relative to control; assay type: functional
Summary of the method: (§1)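 Male albino rats in groups of four were fasted 24 h with water allowed. Dosing was oral at 0.28 mmol/kg, suspended in 0.5% w/v CMC; controls got CMC alone. After 30 min, 0.1 ml of 1% carrageenan in saline went subplantar into the right hind paw and saline into the left. Paw thickness was read by caliper before and at 1–5 h. % inhibition = [(VR−VL)control−(VR−VL)treated]/(VR−VL)control ×100. Mean ± SEM, n = 4, one-way ANOVA vs control.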

[2] = system: Rattus norvegicus; assay: Antiinflammatory activity in albino rat assessed as inhibition of carrageenan-induced paw edema at 0.28 mmol/kg, po administered 30 mins prior to carrageenan-challenge measured after 2 hrs relative to control; assay type: functional; summary of the method: as §1
[3] = system: Rattus norvegicus; assay: Antiinflammatory activity in albino rat assessed as inhibition of carrageenan-induced paw edema at 0.28 mmol/kg, po administered 30 mins prior to carrageenan-challenge measured after 3 hrs relative to control; assay type: functional; summary of the method: as §1
[4] = system: Rattus norvegicus; assay: Antiinflammatory activity in albino rat assessed as inhibition of carrageenan-induced paw edema at 0.28 mmol/kg, po administered 30 mins prior to carrageenan-challenge measured after 4 hrs relative to control; assay type: functional; summary of the method: as §1
[5] = system: Rattus norvegicus; assay: Antiinflammatory activity in albino rat assessed as inhibition of carrageenan-induced paw edema at 0.28 mmol/kg, po administered 30 mins prior to carrageenan-challenge measured after 5 hrs relative to control; assay type: functional; summary of the method: as §1
[6] = system: Rattus norvegicus; assay: Ulcerogenic activity in albino rat carrageenan-induced paw edema model assessed as ulcer index at 0.28 mmol/kg, po (reference value: 0.60 +/- 0.05); assay type: toxicity, organism-based; conditions: in vivo
Summary of the method: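 Rats given the compound orally at 0.28 mmol/kg, suspended in 0.5% aqueous CMC; vehicle-only control, n = 4 per group. Gastric ulcers graded by area: I (<1 mm²), II (1–3 mm²), III (>3 mm²). Ulcer index = 1×(level I count) + 2×(level II) + 3×(level III). Mean ± SEM, one-way ANOVA versus control.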

[7] = Induction of nitric oxide release in phosphate buffer at 10^-4 M at pH 7.4 after 1 hr by Griess colorimetric method in presence of N-acetylcysteine; assay type: physicochemical; conditions: pH 7.4, 1 h, 100 µM
Summary of the method: (§2)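 Final drug concentration 10^-4 M, added from DMF into 1:1 50 mM phosphate buffer (pH 7.4)/MeOH containing 5 × 10^-4 M N-acetylcysteine, at 37 °C. Nitrite read with Griess reagent after 10 min at room temperature, absorbance at 546 nm. Calibration with sodium nitrite standards (10–80 nmol/ml). Reported as mol NO per mol, n = 4 reaction mixtures.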

[8] = Induction of nitric oxide release in phosphate buffer at 10^-4 M at pH 7.4 after 2 hrs by Griess colorimetric method in presence of N-acetylcysteine; assay type: physicochemical; conditions: pH 7.4, 2 h, 100 µM; summary of the method: as §2
[9] = Induction of nitric oxide release in phosphate buffer at 10^-4 M at pH 7.4 after 3 hrs by Griess colorimetric method in presence of N-acetylcysteine; assay type: physicochemical; conditions: pH 7.4, 3 h, 100 µM; summary of the method: as §2
[10] = Induction of nitric oxide release in phosphate buffer at 10^-4 M at pH 7.4 after 4 hrs by Griess colorimetric method in presence of N-acetylcysteine; assay type: physicochemical; conditions: pH 7.4, 4 h, 100 µM; summary of the method: as §2
[11] = Induction of nitric oxide release in phosphate buffer at 10^-4 M at pH 7.4 after 5 hrs by Griess colorimetric method in presence of N-acetylcysteine; assay type: physicochemical; conditions: pH 7.4, 5 h, 100 µM; summary of the method: as §2
[12] = Induction of nitric oxide release in phosphate buffer at 10^-4 M at pH 7.4 after 6 hrs by Griess colorimetric method in presence of N-acetylcysteine; assay type: physicochemical; conditions: pH 7.4, 6 h, 100 µM; summary of the method: as §2
[13] = Induction of nitric oxide release in HCl buffer at 10^-4 M at pH 1 after 1 hr by Griess colorimetric method in presence of N-acetylcysteine; assay type: physicochemical; conditions: pH 1, 1 h, 100 µM
Summary of the method: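 Same Griess nitrite procedure at 10^-4 M final drug with N-acetylcysteine at 37 °C, but with 0.1 N HCl (pH 1) in place of the pH 7.4 phosphate buffer. Absorbance at 546 nm against a sodium nitrite calibration curve.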

Compound	inhibition in vivo at 280 µmol/kg [1] [%]	inhibition in vivo at 280 µmol/kg [2] [%]	inhibition in vivo at 280 µmol/kg [3] [%]	inhibition in vivo at 280 µmol/kg [4] [%]	inhibition in vivo at 280 µmol/kg [5] [%]	UI [6]	Activity [7] [mol/mol]	Activity [8] [mol/mol]	Activity [9] [mol/mol]	Activity [10] [mol/mol]	Activity [11] [mol/mol]	Activity [12] [mol/mol]	Activity [13]
C=CCn1c(SCC(=O)Nc2ccc(C(C)=O)cc2)nnc1-c1ccccc1	48	52	54	70	63	9.3							
C=CCn1c(SCC(=O)Nc2ccc(C(C)=O)cc2)nnc1-c1ccc(OC)cc1	50	51	52	68	66	8.66							
C=CCn1c(SCC(=O)Nc2ccc(C(C)=O)cc2)nnc1-c1cc(OC)c(OC)c(OC)c1	48	54	55	68	64	6.49							
CCn1c(SCC(=O)Nc2ccc(C(C)=O)cc2)nnc1-c1ccccc1	50	53	56	69	66	7.12							
CCn1c(SCC(=O)Nc2ccc(C(C)=O)cc2)nnc1-c1ccc(OC)cc1	51	54	57	65	62	10.52							
CCn1c(SCC(=O)Nc2ccc(C(C)=O)cc2)nnc1-c1ccc(OC)c(OC)c1	56	59	62	69	66	3.6							
CCn1c(SCC(=O)Nc2ccc(C(C)=O)cc2)nnc1-c1cc(OC)c(OC)c(OC)c1	46	50	54	68	64	3.34							
CC(=O)c1ccc(NC(=O)CSc2nnc(-c3ccccc3)n2-c2ccccc2)cc1	41	49	62	67	63	3.38							
COc1ccc(-c2nnc(SCC(=O)Nc3ccc(C(C)=O)cc3)n2-c2ccccc2)cc1	29	42	58	63	60	5.53							
COc1cc(-c2nnc(SCC(=O)Nc3ccc(C(C)=O)cc3)n2-c2ccccc2)cc(OC)c1OC	49	54	55	68	63	4.38							
C=CCn1c(SCC(=O)Nc2ccc(/C(C)=N/O)cc2)nnc1-c1ccccc1	61	63	73	73	71	0.64	0.15	0.2	0.22	0.24	0.16	0.15	Not Active
C=CCn1c(SCC(=O)Nc2ccc(/C(C)=N/O)cc2)nnc1-c1ccc(OC)cc1	54	59	63	75	72	2.69	0.15	0.17	0.23	0.32	0.23	0.16	Not Active
CCn1c(SCC(=O)Nc2ccc(/C(C)=N/O)cc2)nnc1-c1ccc(OC)cc1	54	58	60	73	65	1.04	0.16	0.2	0.24	0.29	0.24	0.23	Not Active
CCn1c(SCC(=O)Nc2ccc(/C(C)=N/O)cc2)nnc1-c1ccc(OC)c(OC)c1	53	65	66	75	73	3.43	0.15	0.19	0.25	0.43	0.36	0.32	Not Active
CCn1c(SCC(=O)Nc2ccc(/C(C)=N/O)cc2)nnc1-c1cc(OC)c(OC)c(OC)c1	29	49	70	70	61	0.83	0.12	0.13	0.14	0.22	0.15	0.14	Not Active
COc1ccc(-c2nnc(SCC(=O)Nc3ccc(/C(C)=N/O)cc3)n2-c2ccccc2)cc1	45	56	57	69	58	1.61	0.13	0.17	0.24	0.29	0.24	0.23	Not Active
COc1cc(-c2nnc(SCC(=O)Nc3ccc(/C(C)=N/O)cc3)n2-c2ccccc2)cc(OC)c1OC	59	62	66	75	70	2.21	0.11	0.14	0.16	0.25	0.15	0.14	Not Active
COc1ccc(-c2nnc(SCC(=O)Nc3ccc(C(C)=O)cc3)n2-c2ccccc2)cc1OC	28	43	51	62	55	8.64							
